Data on 26 compounds can be found in ChEMBL document CHEMBL1123902, “Synthesis and antiinflammatory and analgesic activity of 5-aroyl-1,2-dihydro-3H-pyrrolo[1,2-a]pyrrole-1-carboxylic acids. The 6-substituted compounds” (1987).

The species named for one assay is Rattus norvegicus. In words: Antiinflammatory activity was determined by inhibition of cotton pellet granuloma in rats with respcet to Indomethacin.
Details: not given
The assay is classed as functional.
`Cc1cc2n(c1C(=O)c1ccc(Cl)cc1)CCC2C(=O)O` (stereo not given) had a relative potency of 2.
On the same count and under the same terms, the same measure for `Cc1ccc(C(=O)c2c(C)cc3n2CCC3C(=O)O)cc1` (stereo not given): 0.7.
The same measure, in the same setting: the same measure for `COc1ccc(C(=O)c2c(Cl)cc3n2CCC3C(=O)O)cc1` (stereo not given): 0.7; for `Cc1cc2n(c1C(=O)c1ccc(F)cc1)CCC2C(=O)O` (stereo not given): 1; for `O=C(c1ccc(F)cc1)c1c(Cl)cc2n1CCC2C(=O)O` (stereo not given): 1.
Still for that read-out and setting: the same measure for `O=C(c1ccccc1)c1c(Cl)cc2n1CCC2C(=O)O` (stereo not given): 0.6; for `O=C(c1ccc(Cl)cc1)c1c(Cl)cc2n1CCC2C(=O)O` (stereo not given): 3; for `Cc1ccc(C(=O)c2c(Cl)cc3n2CCC3C(=O)O)cc1` (stereo not given): 0.2.

The species named for a further assay is Mus musculus. In words: Analgesic activity in mice by phenyl quinone-induced writhing assay with respect to aspirin. The assay is classed as functional.
Details: not given
The procedure, abridged:
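Phenylquinone-induced writhing in mice; potency expressed as ED50 with 95% confidence limits, relative to aspirin as reference; number of mice recorded per test.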
Compound `Cc1cc(CC(=O)O)n(C)c1C(=O)c1ccc(Cl)cc1` [ZOMEPIRAC] gave a relative potency of 36.
The same measure, in the same setting: the value for `COc1ccc2c(c1)c(CC(=O)O)c(C)n2C(=O)c1ccc(Cl)cc1` [INDOMETHACIN] was 60; that for `Cc1cc2n(c1C(=O)c1ccc(Cl)cc1)CCC2C(=O)O` (stereo not given) was 167; that for `O=C(c1ccccc1)c1c(Br)cc2n1CCC2C(=O)O` (stereo not given) was 314.
For `Cc1ccc(C(=O)c2c(C)cc3n2CCC3C(=O)O)cc1` (stereo not given), the relative potency stood at 250.
On the same count and under the same terms, the same measure for `COCCCc1cc2n(c1C(=O)c1ccc(F)cc1)CCC2C(=O)O` (stereo not given): roughly 1; for `COc1ccc(C(=O)c2c(Cl)cc3n2CCC3C(=O)O)cc1` (stereo not given): 201; for `Cc1cc2n(c1C(=O)c1ccc(F)cc1)CCC2C(=O)O` (stereo not given): 302.
`COc1ccc2cc([C@H](C)C(=O)O)ccc2c1` [NAPROXEN] displayed a relative potency of 7.
The same measure, in the same setting: the same measure for `COCCCc1cc2n(c1C(=O)c1ccccc1)CCC2C(=O)O` (stereo not given): no more than 3; for `CCc1cc2n(c1C(=O)c1ccccc1)CCC2C(=O)O` (stereo not given): 108.
Same read-out and setting: the value for `COCCc1cc2n(c1C(=O)c1ccc(Cl)cc1)CCC2C(=O)O` (stereo not given) was 5; that for `O=C(c1ccc(F)cc1)c1c(Cl)cc2n1CCC2C(=O)O` (stereo not given) was 151; that for `O=C(c1ccccc1)c1c(Cl)cc2n1CCC2C(=O)O` (stereo not given) was 246.
`COCCCc1cc2n(c1C(=O)c1ccc(Cl)cc1)CCC2C(=O)O` (stereo not given) yielded a relative potency of no less than 1.5.
The same measure, in the same setting: the value for `CSc1ccc(C(=O)c2c(Cl)cc3n2CCC3C(=O)O)cc1` (stereo not given) was 100.
The same measure, in the same setting: the same measure for `COc1ccc(C(=O)c2c(C)cc3n2CCC3C(=O)O)cc1` (stereo not given): 130; for `O=C(c1ccc(F)cc1)c1c(Br)cc2n1CCC2C(=O)O` (stereo not given): 120.
The same measure, in the same setting: the same measure for `Cc1cc2n(c1C(=O)c1ccccc1)CCC2C(=O)O` (stereo not given): 250; for `O=C(c1ccc(Cl)cc1)c1c(Cl)cc2n1CCC2C(=O)O` (stereo not given): 167.
`COCCc1cc2n(c1C(=O)c1ccccc1)CCC2C(=O)O` (stereo not given) returned a relative potency of 7.6.
Consider `CS(=O)(=O)c1ccc(C(=O)c2c(Cl)cc3n2CCC3C(=O)O)cc1` (stereo not given), for which the relative potency is no more than 0.8.
Turning to `COCCc1cc2n(c1C(=O)c1ccc(F)cc1)CCC2C(=O)O` (stereo not given), the relative potency was determined as 1.1.
On to `CCc1cc2n(c1C(=O)c1ccc(F)cc1)CCC2C(=O)O` (stereo not given), for which the relative potency was 121.
In the case of `C1CCC(NC2CCCCC2)CC1.Cc1cc2n(c1C(=O)c1ccccc1)CCC2(C)C(=O)O` (stereo not given), the relative potency was 40.
The same measure, in the same setting: the value for `Cc1ccc(C(=O)c2c(Cl)cc3n2CCC3C(=O)O)cc1` (stereo not given) was 158.

For another assay, the species on record is Rattus norvegicus. In words: Antiinflammatory activity was determined to inhibit adjuvant-induced arthritis in rats with respect to naproxen.
Details: not given
The class given is functional.
As for `COc1ccc2c(c1)c(CC(=O)O)c(C)n2C(=O)c1ccc(Cl)cc1` [INDOMETHACIN], the relative potency is 7.
Still for that read-out and setting: the value for `COc1ccc2cc([C@H](C)C(=O)O)ccc2c1` [NAPROXEN] was 1.

The species entered for another assay is Rattus norvegicus. The experiment in a line: Antiinflammatory activity was determined by inhibition of adjuvant-induced arthritis in rats with respect to naproxen. The class given is functional.
Details: not given
Turning to `Cc1cc2n(c1C(=O)c1ccc(Cl)cc1)CCC2C(=O)O` (stereo not given), the relative potency came to 3.5.
The same measure, in the same setting: the value for `Cc1ccc(C(=O)c2c(C)cc3n2CCC3C(=O)O)cc1` (stereo not given) was 3; that for `COc1ccc(C(=O)c2c(Cl)cc3n2CCC3C(=O)O)cc1` (stereo not given) was 4; that for `Cc1cc2n(c1C(=O)c1ccc(F)cc1)CCC2C(=O)O` (stereo not given) was 3.
Turning to `O=C(c1ccc(F)cc1)c1c(Cl)cc2n1CCC2C(=O)O` (stereo not given), the relative potency was determined as 13.
On to `O=C(c1ccccc1)c1c(Cl)cc2n1CCC2C(=O)O` (stereo not given), for which the relative potency was less than 8.
On the same count and under the same terms, the value for `Cc1cc2n(c1C(=O)c1ccccc1)CCC2C(=O)O` (stereo not given) was 1; that for `O=C(c1ccc(Cl)cc1)c1c(Cl)cc2n1CCC2C(=O)O` (stereo not given) was 40.
On the same count and under the same terms, the same measure for `Cc1ccc(C(=O)c2c(Cl)cc3n2CCC3C(=O)O)cc1` (stereo not given): 11.

A further assay is filed under the species Rattus norvegicus. In words: Antiinflammatory activity was determined by inhibition of cotton pellet granuloma in rats with respect to Indomethacin. The class given is functional.
Details: not given
Consider `Cc1cc2n(c1C(=O)c1ccccc1)CCC2C(=O)O` (stereo not given), for which the relative potency is 1.

For another assay, the species on record is Rattus norvegicus. In words: Gastrointestinal erosive activity was determined by 7-day chronic assay in rats. The assay is classed as functional. The following applies: 168 h, read-out: MED. The essentials:
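Chronic 7-day gastrointestinal erosion assay in rats; read-out is the minimum dose producing erosion (MED).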
Turning to `Cc1cc2n(c1C(=O)c1ccc(Cl)cc1)CCC2C(=O)O` (stereo not given), the minimal effective dose is 0.6 mg/kg.
In the case of `Cc1ccc(C(=O)c2c(C)cc3n2CCC3C(=O)O)cc1` (stereo not given), the minimal effective dose worked out at 2.5 mg/kg.
On the same count and under the same terms, the same measure for `COc1ccc(C(=O)c2c(Cl)cc3n2CCC3C(=O)O)cc1` (stereo not given): roughly 1.3 mg/kg; for `Cc1cc2n(c1C(=O)c1ccc(F)cc1)CCC2C(=O)O` (stereo not given): 1.2 mg/kg; for `COc1ccc2cc([C@H](C)C(=O)O)ccc2c1` [NAPROXEN]: 30 mg/kg.
The same measure, in the same setting: the value for `O=C(c1ccc(F)cc1)c1c(Cl)cc2n1CCC2C(=O)O` (stereo not given) was roughly 0.3 mg/kg; that for `O=C(c1ccccc1)c1c(Cl)cc2n1CCC2C(=O)O` (stereo not given) was roughly 1.7 mg/kg; that for `Cc1cc2n(c1C(=O)c1ccccc1)CCC2C(=O)O` (stereo not given) was 1.7 mg/kg.
On the same count and under the same terms, the value for `O=C(c1ccc(Cl)cc1)c1c(Cl)cc2n1CCC2C(=O)O` (stereo not given) was roughly 0.2 mg/kg; that for `Cc1ccc(C(=O)c2c(Cl)cc3n2CCC3C(=O)O)cc1` (stereo not given) was 5 mg/kg.

Tested on in the next assay: not listed separately
In words: Ratio of MED GI erosion to ED30 for carrageenan rat paw was determined.
Details: not given
The class given is functional. The procedure, abridged: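 Therapeutic ratio calculated as the minimum erosive dose from the 7-day rat gastrointestinal erosion assay divided by the ED30 from the carrageenan rat paw edema assay.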
For `Cc1cc(CC(=O)O)n(C)c1C(=O)c1ccc(Cl)cc1` [ZOMEPIRAC], the Therapeutic index came out at 17.
Still for that read-out and setting: the value for `Cc1cc2n(c1C(=O)c1ccc(Cl)cc1)CCC2C(=O)O` (stereo not given) was 5; that for `Cc1ccc(C(=O)c2c(C)cc3n2CCC3C(=O)O)cc1` (stereo not given) was 7.
Still for that read-out and setting: the value for `COc1ccc(C(=O)c2c(Cl)cc3n2CCC3C(=O)O)cc1` (stereo not given) was 5; that for `Cc1cc2n(c1C(=O)c1ccc(F)cc1)CCC2C(=O)O` (stereo not given) was 12; that for `COc1ccc2cc([C@H](C)C(=O)O)ccc2c1` [NAPROXEN] was 22.
Same read-out and setting: the same measure for `O=C(c1ccc(F)cc1)c1c(Cl)cc2n1CCC2C(=O)O` (stereo not given): 3; for `O=C(c1ccccc1)c1c(Cl)cc2n1CCC2C(=O)O` (stereo not given): 1.
Regarding `Cc1cc2n(c1C(=O)c1ccccc1)CCC2C(=O)O` (stereo not given), the Therapeutic index is 5.
Same read-out and setting: the same measure for `O=C(c1ccc(Cl)cc1)c1c(Cl)cc2n1CCC2C(=O)O` (stereo not given): 1; for `Cc1ccc(C(=O)c2c(Cl)cc3n2CCC3C(=O)O)cc1` (stereo not given): 11.

The test system of the next assay is Rattus norvegicus. In words: Antiinflammatory activity was determined by inhibition of carrageenan-induced edema in rat paw with respect to phenylbutazone. The assay is classed as functional.
Details: not given
The procedure, abridged:
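Carrageenan-induced rat paw edema; potency expressed as ED30 relative to phenylbutazone as reference; number of rats recorded.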
Regarding `Cc1cc(CC(=O)O)n(C)c1C(=O)c1ccc(Cl)cc1` [ZOMEPIRAC], the relative potency worked out at 26.
Still for that read-out and setting: the value for `COc1ccc2c(c1)c(CC(=O)O)c(C)n2C(=O)c1ccc(Cl)cc1` [INDOMETHACIN] was 16; that for `Cc1cc2n(c1C(=O)c1ccc(Cl)cc1)CCC2C(=O)O` (stereo not given) was 122.
Turning to `O=C(c1ccccc1)c1c(Br)cc2n1CCC2C(=O)O` (stereo not given), the relative potency was determined as 7.4.
Still for that read-out and setting: the same measure for `Cc1ccc(C(=O)c2c(C)cc3n2CCC3C(=O)O)cc1` (stereo not given): 43; for `COCCCc1cc2n(c1C(=O)c1ccc(F)cc1)CCC2C(=O)O` (stereo not given): less than 3; for `COc1ccc(C(=O)c2c(Cl)cc3n2CCC3C(=O)O)cc1` (stereo not given): 55.
The same measure, in the same setting: the same measure for `Cc1cc2n(c1C(=O)c1ccc(F)cc1)CCC2C(=O)O` (stereo not given): 103.
The same measure, in the same setting: the value for `COc1ccc2cc([C@H](C)C(=O)O)ccc2c1` [NAPROXEN] was 11; that for `COCCCc1cc2n(c1C(=O)c1ccccc1)CCC2C(=O)O` (stereo not given) was less than 10.
The compound `CCc1cc2n(c1C(=O)c1ccccc1)CCC2C(=O)O` (stereo not given) returned a relative potency of 26.
`COCCc1cc2n(c1C(=O)c1ccc(Cl)cc1)CCC2C(=O)O` (stereo not given) displayed an ED30 of less than 0.3 mg/kg.
Compound `O=C(c1ccc(F)cc1)c1c(Cl)cc2n1CCC2C(=O)O` (stereo not given) showed a relative potency of 139.
`O=C(c1ccccc1)c1c(Cl)cc2n1CCC2C(=O)O` (stereo not given) displayed a relative potency of 10.
Same read-out and setting: the same measure for `COCCCc1cc2n(c1C(=O)c1ccc(Cl)cc1)CCC2C(=O)O` (stereo not given): 1.2.
The same measure, in the same setting: the same measure for `CSc1ccc(C(=O)c2c(Cl)cc3n2CCC3C(=O)O)cc1` (stereo not given): 68.
`COc1ccc(C(=O)c2c(C)cc3n2CCC3C(=O)O)cc1` (stereo not given) gave a relative potency of 73.
Still for that read-out and setting: the same measure for `O=C(c1ccc(F)cc1)c1c(Br)cc2n1CCC2C(=O)O` (stereo not given): 96.
Still for that read-out and setting: the same measure for `Cc1cc2n(c1C(=O)c1ccccc1)CCC2C(=O)O` (stereo not given): 43; for `O=C(c1ccc(Cl)cc1)c1c(Cl)cc2n1CCC2C(=O)O` (stereo not given): 88.
The compound `COCCc1cc2n(c1C(=O)c1ccccc1)CCC2C(=O)O` (stereo not given) came in with an ED30 of no more than 0.3 mg/kg.
Take `CS(=O)(=O)c1ccc(C(=O)c2c(Cl)cc3n2CCC3C(=O)O)cc1` (stereo not given): the relative potency is less than 1.
Compound `COCCc1cc2n(c1C(=O)c1ccc(F)cc1)CCC2C(=O)O` (stereo not given) had an ED30 of no more than 0.3 mg/kg.
Compound `CCc1cc2n(c1C(=O)c1ccc(F)cc1)CCC2C(=O)O` (stereo not given) displayed a relative potency of 46.
In the case of `C1CCC(NC2CCCCC2)CC1.Cc1cc2n(c1C(=O)c1ccccc1)CCC2(C)C(=O)O` (stereo not given), the relative potency is less than 7.
On the same count and under the same terms, the same measure for `Cc1ccc(C(=O)c2c(Cl)cc3n2CCC3C(=O)O)cc1` (stereo not given): 32.

A further assay is filed under the species Rattus norvegicus. In words: Antiinflammatory activity was determined to inhibit cotton pellet granuloma in rats with respcet to Indomethacin. The class given is functional.
Details: not given
As to `COc1ccc2c(c1)c(CC(=O)O)c(C)n2C(=O)c1ccc(Cl)cc1` [INDOMETHACIN], the relative potency was 1.
Still for that read-out and setting: the same measure for `COc1ccc2cc([C@H](C)C(=O)O)ccc2c1` [NAPROXEN]: 0.2.
